This note sets out measurements from ChEMBL document CHEMBL4627297, “Comparative reactivity analysis of small-molecule thiol surrogates” (Bioorg Med Chem, 2020).

The half-life is the time needed for the level to fall by half in the phase considered.

Data set [1] in a line: Drug reactivity against cysteine in pH 7.4 PBS buffer assessed as half life at 250 uM measured up to 72 hrs by HPLC-MS/MS analysis. The format is ADME. The note with it: PBS buffer with cysteine (thiol reactivity). The method in brief: (§1)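 Fragment (500 µM in PBS pH 7.4 with 10% acetonitrile and 200 µM indoprofen internal standard) was mixed 1:1 with 10 mM thiol surrogate in PBS. Final concentrations were 250 µM fragment, 5 mM thiol, 100 µM indoprofen and 5% acetonitrile, giving pseudo-first-order conditions. HPLC sampling at 0, 1, 2, 4, 8, 12, 24, 48 and 72 h.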

A short description of data set [2]: Drug reactivity against glutathione in pH 7.4 PBS buffer assessed as half life at 250 uM measured up to 72 hrs by HPLC analysis. The conditions noted are these: PBS buffer with glutathione (thiol reactivity). The format is ADME. The method in brief: as §1
The nature of data set [3]: Drug reactivity against cysteamine in pH 7.4 PBS buffer assessed as half life at 250 uM measured up to 72 hrs by HPLC-MS/MS analysis. The format is ADME. The conditions noted are these: PBS buffer with cysteamine (thiol reactivity). The method in brief: as §1
A short description of data set [4]: Drug reactivity against N-benzoyl-cysteine in pH 7.4 PBS buffer assessed as half life at 250 uM measured up to 72 hrs by HPLC-MS analysis. The conditions noted are these: PBS buffer with N-benzoyl-cysteine (thiol reactivity). The data set is classed as ADME. The method in brief: as §1
Data set [5] is described as follows: Solubility of the compound in pH 7.4 PBS buffer. The format is physicochemical. The method in brief:
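Solubility was judged by eye as the absence of precipitation during the thiol reactivity incubations. Conditions were 250 µM fragment in PBS pH 7.4 with 5% acetonitrile, over up to 72 h.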

The nature of data set [6]: Drug reactivity against N-benzoyl-glutathione in pH 7.4 PBS buffer assessed as half life at 250 uM measured up to 72 hrs by HPLC-MS/MS analysis. The data set is classed as ADME. The conditions noted are these: PBS buffer with N-benzoyl-glutathione (thiol reactivity). The method in brief:
as §1

Data set [7] can be described thus: Drug reactivity against N-acetyl-cysteine in pH 7.4 PBS buffer assessed as half life at 250 uM measured up to 72 hrs by HPLC-MS analysis. The format is ADME. The conditions noted are these: PBS buffer with N-acetyl-cysteine (thiol reactivity). The method in brief:
as §1

Data set [8] can be described thus: Drug reactivity against N-bezoyl-cysteamine in pH 7.4 PBS buffer assessed as half life at 250 uM measured up to 72 hrs by HPLC analysis. The conditions noted are these: PBS buffer with N-benzoyl-cysteamine (thiol reactivity). The data set is classed as ADME. The method in brief: as §1

As to `FC(F)(F)c1cc(S)cc(C(F)(F)F)c1`, the half-life at 250 µM in data set [1] was over 3000 min; in data set [2] it was 1890 min; in data set [3], over 3000 min; in data set [4], over 3000 min; in data set [6], 11.2 h; in data set [7], 33 h. For the same compound, in data set [8], the half-life at 250 µM was over 3000 min. The solubility entry in data set [5] was “Soluble”.

As for `Fc1cc(C(F)(F)F)cc(C(F)(F)F)c1`, the half-life at 250 µM in data set [1] was over 3000 min; in data set [3] it was over 3000 min; in data set [4], over 3000 min; in data set [6] it was over 50 h; in data set [7], over 50 h; in data set [8], over 3000 min. In addition, in data set [5], the solubility entry is “Soluble”.

For the compound `C=CC(=O)Oc1cc(C(F)(F)F)cc(C(F)(F)F)c1`, the half-life at 250 µM was under 1.02 min in data set [1]; under 1.02 min in data set [2]; under 1.02 min in data set [3]; under 1.02 min in data set [4]; under 0.017 h in data set [6]; under 0.017 h in data set [7]. Also, the half-life at 250 µM in data set [8] was under 1.02 min. The solubility result in data set [5] is on record as “Soluble”.

Take `FC(F)(F)c1cc(N=C=S)cc(C(F)(F)F)c1`: the half-life at 250 µM is under 1.02 min in data set [1]; under 1.02 min in data set [2]; under 1.02 min in data set [3]; 1.02 min in data set [4]; under 0.017 h in data set [6]; under 0.017 h in data set [7]. Further, the half-life at 250 µM in data set [8] is under 1.02 min. Besides, in data set [5], the solubility entry was “Soluble”.

In the case of `O=C(CBr)c1cc(C(F)(F)F)cc(C(F)(F)F)c1`, the half-life at 250 µM was under 1.02 min in data set [1]; under 1.02 min in data set [2]; under 1.02 min in data set [3]; under 1.02 min in data set [4]; under 0.017 h in data set [6]; under 0.017 h in data set [7]. Further, the half-life at 250 µM in data set [8] was under 1.02 min. Further, in data set [5], the solubility entry is on record as “Soluble”.
